Experimental findings from ChEMBL document CHEMBL1148583, “Substituted 2-thioxoimidazolidin-4-ones and imidazolidine-2,4-diones as fatty acid amide hydrolase inhibitors templates” (J Med Chem, 2006) are described below.

Experiment [1] has as its target Cannabinoid receptor 1 (Homo sapiens) (UniProt P21554). Briefly: Displacement of [3H]SR141716A from human CB1 expressed in CHO cells at 10 uM. It is filed as cell-based. Summed up:
(§1)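 Membranes from CHO cells expressing hCB1 or hCB2 (40 µg per tube). Radioligand was 1 nM [3H]-SR141716A for CB1 or 1 nM [3H]-CP-55,940 for CB2. Competitor at 10 µM; nonspecific binding defined with 10 µM HU-210. Incubation 1 h at 30 °C in 50 mM Tris-HCl, 3 mM MgCl2, 1 mM EDTA, 0.5% BSA, pH 7.4. Filtered on PEI-treated GF/B and counted. Result is % displacement, ≥3 runs in duplicate, mean ± SEM.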

Experiment [2] deals with Cannabinoid receptor 2 (Homo sapiens) (UniProt P34972). As to the kind of experiment: Displacement of [3H]CP-55940 from human CB2 expressed in CHO cells at 10 uM. It is filed as cell-based. Summed up: as §1
For orientation: Displacement assays read how much labelled ligand stays bound in the presence of the test substance.

Experiment [3] deals with T1, Fatty-acid amide hydrolase 1 (Rattus norvegicus) (UniProt P97612).
T1 sequence (whole entry): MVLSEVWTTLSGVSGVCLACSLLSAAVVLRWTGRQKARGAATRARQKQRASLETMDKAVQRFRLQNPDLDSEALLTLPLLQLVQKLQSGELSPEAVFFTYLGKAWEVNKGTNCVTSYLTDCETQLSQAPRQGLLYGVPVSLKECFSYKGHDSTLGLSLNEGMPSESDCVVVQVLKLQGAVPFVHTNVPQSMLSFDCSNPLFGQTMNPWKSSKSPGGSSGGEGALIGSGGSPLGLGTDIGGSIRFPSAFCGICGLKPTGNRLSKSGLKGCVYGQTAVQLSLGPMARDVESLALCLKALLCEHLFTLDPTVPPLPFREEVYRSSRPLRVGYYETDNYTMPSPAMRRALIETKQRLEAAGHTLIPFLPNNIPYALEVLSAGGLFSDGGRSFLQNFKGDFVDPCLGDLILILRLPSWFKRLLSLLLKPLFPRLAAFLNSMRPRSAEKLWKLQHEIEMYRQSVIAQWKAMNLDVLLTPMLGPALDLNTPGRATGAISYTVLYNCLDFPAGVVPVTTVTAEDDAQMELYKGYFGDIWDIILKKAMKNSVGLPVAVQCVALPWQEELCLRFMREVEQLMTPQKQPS
As to the kind of experiment: Inhibitory activity against FAAH in rat brain homogenate at 100 uM. It is filed as tissue-based. To be noted: wistar. In a few lines: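 Rat brain membrane homogenate hydrolysing anandamide in 10 mM Tris-HCl, 1 mM EDTA, 0.1% BSA, pH 7.6, at 37 °C for 10 min. Reaction quenched with cold chloroform/methanol; radioactivity counted in the aqueous methanol phase. Compound tested at 100 µM; percent inhibition of FAAH activity reported.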

Experiment [4] has as its target T2, Fatty-acid amide hydrolase 1 (Rattus norvegicus, UniProt P97612).
T2 sequence (P97612 whole entry): T1 sequence (whole entry)
As to the kind of experiment: Inhibitory activity against FAAH in Wistar rat brain homogenate at pH 9.0. It is filed as tissue-based. In a few lines:
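Enzyme from male Wistar rat (250-300 g) brain membranes, washed by 36 000g spins and kept at -80 °C. Anandamide hydrolysis at pH 9.0 in 10 mM Tris-HCl, 1 mM EDTA, 0.1% BSA, 37 °C for 10 min. Stopped with cold chloroform/methanol, then the methanol/buffer phase was counted for radioactivity. Inhibition curves run ≥3 times in duplicate; IC50 by nonlinear regression, given as pI50 ± SEM.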

Chain of Cannabinoid receptor 1 (Homo sapiens) (P21554 whole entry): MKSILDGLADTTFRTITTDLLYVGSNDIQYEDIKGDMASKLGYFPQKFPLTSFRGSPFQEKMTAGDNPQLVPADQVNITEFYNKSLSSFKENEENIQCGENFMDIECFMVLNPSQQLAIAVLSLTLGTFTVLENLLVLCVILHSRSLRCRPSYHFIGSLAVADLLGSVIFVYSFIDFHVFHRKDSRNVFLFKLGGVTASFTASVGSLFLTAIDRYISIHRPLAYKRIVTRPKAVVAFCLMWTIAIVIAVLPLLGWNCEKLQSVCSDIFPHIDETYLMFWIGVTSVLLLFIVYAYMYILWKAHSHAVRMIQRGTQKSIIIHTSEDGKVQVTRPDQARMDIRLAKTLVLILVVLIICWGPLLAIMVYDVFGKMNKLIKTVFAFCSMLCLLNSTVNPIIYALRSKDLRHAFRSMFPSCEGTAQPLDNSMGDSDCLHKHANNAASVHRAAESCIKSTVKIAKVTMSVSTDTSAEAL
Chain of Cannabinoid receptor 2 (Homo sapiens) (P34972 whole entry): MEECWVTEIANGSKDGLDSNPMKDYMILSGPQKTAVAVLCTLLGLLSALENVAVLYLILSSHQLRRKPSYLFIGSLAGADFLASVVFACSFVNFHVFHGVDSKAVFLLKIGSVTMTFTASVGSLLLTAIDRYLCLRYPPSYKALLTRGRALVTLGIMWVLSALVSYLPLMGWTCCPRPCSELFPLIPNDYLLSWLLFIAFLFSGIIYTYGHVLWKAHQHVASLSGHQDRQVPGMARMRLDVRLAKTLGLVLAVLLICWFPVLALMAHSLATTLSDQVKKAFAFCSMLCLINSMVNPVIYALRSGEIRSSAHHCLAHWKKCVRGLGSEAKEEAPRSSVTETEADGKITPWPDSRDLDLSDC

Turning to `CCCCCCCCN1C(=O)NC(c2ccc(Cl)cc2)(c2ccc(Cl)cc2)C1=O`, the values for the Activity in experiment [1] and in experiment [2] were 39.5% and under 20%, respectively.

Consider `CCCCCCCCCCCCCCN1C(=O)NC(c2ccccc2)(c2ccccc2)C1=O`, for which the Activity in experiment [1] and in experiment [2] was under 20% throughout.

`CCCCCCCCN1C(=O)C(c2ccc(Br)cc2)(c2ccc(Br)cc2)NC1=S`: the Activity in experiment [1] is 23.4%; in experiment [2] it was under 20%.

As for `CCCCCN1C(=O)C(c2ccccc2)(c2ccccc2)NC1=S`, the Activity was 27.6% in experiment [1] and under 20% in experiment [2].

Broadly, the Inhibition is the percentage by which the read-out fell short of the control. For the molecule `O=C1CNC(=O)N1c1ccccc1`, the Activity in experiment [1] and in experiment [2] was under 20% throughout. The Inhibition in experiment [3] stood at 23%.

`CCCCCCCN1C(=O)C(c2ccc(Cl)cc2)(c2ccc(Cl)cc2)NC1=S`: the figures for the Activity in experiment [1] and in experiment [2] were 67.8% and under 20%, respectively.

As a reminder, the IC50 is the concentration that inhibits the measured activity by half. Read a low IC50 as greater potency in that assay. `CCCCCCCN1C(=O)NC(c2ccccc2)(c2ccccc2)C1=O` showed an IC50 in experiment [4] of 8.32 µM. Moreover, the results for the Activity in experiment [1] and in experiment [2] were 23.4% and under 20%, respectively.

Take `CCN1C(=O)C(c2ccccc2)(c2ccccc2)NC1=S`: the figures for the Activity in experiment [1] and in experiment [2] were 40% and under 10%, respectively.

In the case of `O=C1C(c2ccccc2)NC(=S)N1c1ccccc1` (stereo not drawn), the Activity in experiment [1] and in experiment [2] was under 20% each time.

On to `CCCCCCCCN1C(=O)C(c2ccc(Cl)cc2)(c2ccc(Cl)cc2)NC1=S`, for which the Activity was 36.6% in experiment [1] and under 10% in experiment [2].

For `O=C1NC(c2ccccc2)(c2ccccc2)C(=O)N1CCc1ccccc1`, the Activity in experiment [1] and in experiment [2] was under 20% in each case.

Consider `CCCCN1C(=O)NC(c2ccc(Br)cc2)(c2ccc(Br)cc2)C1=O`, for which the Activity in experiment [1] turned out to be 69.2%; in experiment [2] it was 23.1%.

As for `O=C1NC(=O)N(c2ccccc2)C1c1ccccc1` (stereo not drawn), the Activity in experiment [1] and in experiment [2] was under 20% each time.

With `CCCCCCCCCCN1C(=O)C(c2ccccc2)(c2ccccc2)NC1=S`, in experiment [4], the IC50 was 1.35 µM. Besides, the Activity in experiment [1] was under 10%; in experiment [2], under 20%.

For the molecule `O=C1N(CCc2ccccc2)C(=S)NC1(c1ccccc1)c1ccccc1`, the Activity in experiment [1] was 29.3%; in experiment [2], under 20%.

Turning to `O=C1N(c2ccccc2)C(=S)NC1(c1ccccc1)c1ccccc1`, the Activity is 32.6% in experiment [1] and under 20% in experiment [2].

`CCCCCCCC/C=C\CCCCCCCCN1C(=O)C(c2ccccc2)(c2ccccc2)NC1=S`: the Activity in experiment [1] and in experiment [2] was under 10% in each case.

As to `CCCCCCCCN1C(=O)NC(c2ccc(C)cc2)(c2ccc(C)cc2)C1=O`, the values for the Activity in experiment [1] and in experiment [2] were 24.5% and under 20%, respectively.

Consider `CCCCCCCCCCN1C(=O)NC(c2ccccc2)(c2ccccc2)C1=O`, for which the Activity in experiment [1] and in experiment [2] was under 20% in each case.

Consider `CCCCCCCCN1C(=O)NC(c2ccc(OC)cc2)(c2ccc(OC)cc2)C1=O`, for which the Activity in experiment [1] was 31.2%; in experiment [2] it was under 20%.

As for `CCCCN1C(=O)C(c2ccc(Cl)cc2)(c2ccc(Cl)cc2)NC1=S`, the Activity in experiment [1] was 72.7%; in experiment [2], under 20%.

As to `CCCCCCCN1C(=O)NC(c2ccc(Cl)cc2)(c2ccc(Cl)cc2)C1=O`, the Activity in experiment [1] is 42.7%; in experiment [2], under 20%.

For the molecule `CCCCCCCCN1C(=O)NC(c2ccccc2)(c2ccccc2)C1=O`, the Activity in experiment [1] is 25.1%; in experiment [2], under 20%.

`CCCCCCCN1C(=O)C(c2ccccc2)(c2ccccc2)NC1=S`: the Activity in experiment [1] is 28.8%; in experiment [2], under 20%.

For `CCCCCCCN1C(=O)C(c2ccccc2)NC1=S` (stereo not drawn), the Activity in experiment [1] and in experiment [2] was under 20% throughout.

As to `CCCCN1C(=O)CNC1=S`, the Activity in experiment [1] and in experiment [2] was under 20% each time. This molecule also had an Inhibition in experiment [3] of under 10%.

As for `CCCCCCN1C(=O)C(c2ccccc2)(c2ccccc2)NC1=S`, the Activity in experiment [1] was 21.9%; in experiment [2] it was under 20%.

`CC(C)CN1C(=O)C(c2ccccc2)(c2ccccc2)NC1=S`: the results for the Activity in experiment [1] and in experiment [2] were 34.6% and under 10%, respectively.

In the case of `CCCCCCCN1C(=O)C(c2ccc(Br)cc2)(c2ccc(Br)cc2)NC1=S`, the results for the Activity in experiment [1] and in experiment [2] were 34.2% and under 20%, respectively.

As to `CCCCCCCN1C(=O)CNC1=O`, the Activity in experiment [1] and in experiment [2] was under 20% each time.

Regarding `CCCCN1C(=O)C(c2ccccc2)(c2ccccc2)NC1=S`, the Activity in experiment [1] was 42.8%; in experiment [2] it was under 10%.

Take `CCCCCCCN1C(=O)NC(c2ccc(Br)cc2)(c2ccc(Br)cc2)C1=O`: the Activity in experiment [1] is 44.8%; in experiment [2], under 20%.

For `CCN1C(=O)NC(c2ccccc2)(c2ccccc2)C1=O`, the Activity in experiment [1] and in experiment [2] was under 20% in each case.

`CCCCN1C(=O)C(c2ccc(Br)cc2)(c2ccc(Br)cc2)NC1=S`: the Activity in experiment [1] is 73.8%; in experiment [2] it was under 20%.

Regarding `CCCCN1C(=O)NC(c2ccccc2)(c2ccccc2)C1=O`, the Activity in experiment [1] and in experiment [2] was under 20% throughout.

Consider `O=C1NC(=O)C(c2ccccc2)(c2ccccc2)N1`, for which the Activity in experiment [1] and in experiment [2] was under 20% in each case.

Regarding `CCCCCCCCCCCCCCCCCCN1C(=O)C(c2ccccc2)(c2ccccc2)NC1=S`, the Activity in experiment [1] and in experiment [2] was under 10% each time.

Turning to `CCCCCCCN1C(=O)C(c2ccccc2)(c2ccccc2)N(CCCCCCC)C1=S`, the Activity in experiment [1] and in experiment [2] was under 20% throughout.

Consider `CCCCN1C(=O)NC(c2ccc(Cl)cc2)(c2ccc(Cl)cc2)C1=O`, for which the Activity is 51.2% in experiment [1] and under 20% in experiment [2].

As to `O=C1N(Cc2ccccc2)C(=S)NC1(c1ccc(Cl)cc1)c1ccc(Cl)cc1`, the Activity in experiment [1] was 74.2%; in experiment [2], under 15%.

As for `CCCCCCCCN1C(=O)NC(c2ccc(Br)cc2)(c2ccc(Br)cc2)C1=O`, the Activity in experiment [1] came out at 45.1%; in experiment [2] it was 21.1%.

Regarding `COCCCN1C(=O)C(c2ccccc2)(c2ccccc2)NC1=S`, the Activity was 29.4% in experiment [1] and under 20% in experiment [2].

Turning to `CCCCCCCCN1C(=O)C(c2ccccc2)(c2ccccc2)NC1=S`, the Activity was 38.8% in experiment [1] and under 20% in experiment [2].

With `CCCCCN1C(=O)NC(c2ccccc2)(c2ccccc2)C1=O`, the results for the Activity in experiment [1] and in experiment [2] were 21.3% and under 20%, respectively.

As to `O=C1N(CCCO)C(=S)NC1(c1ccccc1)c1ccccc1`, the Activity in experiment [1] is 20.8%; in experiment [2] it was under 20%.

For the molecule `CCCCN1C(=O)CNC1=O`, the Activity in experiment [1] and in experiment [2] was under 20% each time. For the same molecule, the Inhibition in experiment [3] is under 10%.

With `O=C1NC(=S)N(c2ccccc2)C1c1ccccc1` (stereo not drawn), the Activity in experiment [1] and in experiment [2] was under 20% in each case.

Turning to `CCCCCCCN1C(=O)C(c2ccccc2)N(c2ccccc2)C1=O` (stereo not drawn), the Activity in experiment [1] is 45.6%; in experiment [2], under 20%.

On to `O=C1NC(c2ccccc2)(c2ccccc2)C(=O)N1Cc1ccccc1`, for which the Activity in experiment [1] is 33.7%; in experiment [2] it was under 20%.

`CCCCCCCCN1C(=O)NC(c2ccc(F)cc2)(c2ccc(F)cc2)C1=O`: the Activity in experiment [1] was 40.1%; in experiment [2] it was under 20%.

Take `O=C1NC(=S)NC1(c1ccccc1)c1ccccc1`: the Activity is under 15% in experiment [1] and under 10% in experiment [2].

On to `O=C1NC(c2ccc(Cl)cc2)(c2ccc(Cl)cc2)C(=O)N1Cc1ccccc1`, for which the Activity is 72.2% in experiment [1] and under 20% in experiment [2].

For the molecule `O=C1NC(c2ccccc2)C(=O)N1c1ccccc1` (stereo not drawn), the Activity in experiment [1] and in experiment [2] was under 20% in each case.

Turning to `O=C1CNC(=S)N1c1ccccc1`, the Activity in experiment [1] and in experiment [2] was under 20% in each case. Further, the Inhibition in experiment [3] amounted to 25%.

On to `CCCCCCCCCCCCCCCCN1C(=O)C(c2ccccc2)(c2ccccc2)NC1=S`, for which the Activity in experiment [1] and in experiment [2] was under 10% in each case.

Turning to `O=C1N(Cc2ccccc2)C(=S)NC1(c1ccccc1)c1ccccc1`, the figures for the Activity in experiment [1] and in experiment [2] were 44.7% and under 20%, respectively.
